Source: PubChem (Johns Hopkins Ion Channel Center)
Rows were chosen to be rich in hits. Some 2.3% of all compounds tested hit in one or more screens of this group.
TRPC4 block: inhibitors of mouse TRPC4 channel, primary screen, Fluo4 calcium, HEK293 TRPC4beta/mu-opioid cells; Short transient receptor potential channel 4 (Mus musculus), Q9QUQ5; DAMGO-evoked Fluo4 calcium flux; stronger effect = lower value; B-score at 10 µM; actives 0.39% (n = 300,000); AID 2247, 2010;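 active means B-score over 3 SD under the library average, no early fluorescence shift, positive overall ratio signal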
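Assay system – HEK293 line stably carrying TRPC4beta and mu-opioid receptor · Doses – single dose · Detection – Fluo4 calcium-dye fluorescence, kinetic read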
TRPC6 inhibitor: mouse TRPC6 channel inhibitors, primary screen, cell-based, HEK293, membrane potential dye; Short transient receptor potential channel 6 (Mus musculus), Q61143; actives 1.1% (n = 310,000); B-score at 10 µM; ACh-evoked depolarization; stronger effect = lower value; AID 2553, 2010;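 active means B-score under library mean minus 3 SD, initial fluorescence not abnormally high, positive integrated signal ratio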;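 further: B-score derived from integrated fluorescence ratio over the kinetic read; more negative B-score means stronger inhibition of depolarization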
TRPC4 agonist: activators of mouse TRPC4 channel, primary screen, Fluo4 calcium, HEK293 TRPC4beta/mu-opioid cells; Short transient receptor potential channel 4 (Mus musculus), Q9QUQ5; Fluo4 calcium fluorescence; stronger effect = higher value; B-score at 10 µM; actives 0.49% (n = 310,000);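 active means B-score above 5 SD of library B-scores, and initial fluorescence ratio not above library mean plus 5 SD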;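 further: positive B-score marks a calcium rise read as TRPC4 activation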
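Technique: kinetic Fluo4 calcium fluorescence; Test system: TRPC4beta and mu-opioid receptor HEK293 stable cells; Measure: B-scored integrated calcium fluorescence ratio; Benchmarks: low control buffer alone, high control maximal DAMGO; Schedule: 45 min room-temperature Fluo4 loading, 110 s read.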
TRPC6 activator: mouse TRPC6 channel activators, primary screen, cell-based, HEK293, membrane potential dye; Short transient receptor potential channel 6 (Mus musculus), Q61143; HEK293-TRPC6 membrane potential dye fluorescence; stronger effect = higher value; B-score at 10 µM; actives 0.13% (n = 310,000); AID 2550, 2010;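 active means B-score of the integrated fluorescence ratio above library mean plus 3 SD, and starting fluorescence ratio within library mean plus 5 SD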;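 further: higher score means more depolarization so channel activation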
TRPC4 potent: positive allosteric modulators of TRPC4, primary screen, cell-based, mouse TRPC4beta, HEK293 mu-opioid, Fluo-4 calcium; actives 0.42% (n = 310,000); B-score at 10 µM; Short transient receptor potential channel 4 (Mus musculus), Q9QUQ5; DAMGO EC20, Fluo-4 Ca2+ flux; stronger effect = higher value; AID 2227, 2009;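 active means B-score of calcium response area above 5 SD of library B-scores, with initial fluorescence ratio within 5 SD of library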;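 further: B-score of integrated fluorescence ratio over time as area under calcium response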
An asterisk follows results filed as active; i = inactive.

SMILES	TRPC4 block	TRPC6 inhibitor	TRPC4 agonist	TRPC6 activator	TRPC4 potent
COc1cccc(NC(=O)c2ncc(Cl)c(Cl)c2Cl)c1	i	i	i	i	i
Cc1ccc(-c2c[n+](CC(=O)Nc3nc(-c4ccc(F)cc4)cs3)c3n2CCC3)cc1	-6*	i	i	i	i
COc1ccc(/C=N/NC(=O)CN2CCS(=O)(=O)CC2)cc1	i	i	i	i	i
Cc1ccc2[nH]c(C(=O)NN=C3CCCCC3)c(-c3ccccc3)c2c1	i	i	i	i	10*
C[C@H](NC(CCc1ccccc1)C(=O)O)C(=O)N1CCC[C@H]1C(=O)O (some centres not stated)	i	i	55*	i	i
CCCC(=O)c1ccc(N2CCN(C(=O)c3ccccc3Br)CC2)c(F)c1	i	i	i	i	11*
CCN(CC)CCCNC(=O)c1cc2nc(-c3ccccc3)cc(C(F)(F)F)n2n1	i	i	i	i	11*
CCOC(=O)C1CCN(CC(O)COc2ccc(C(C)(C)CC)cc2)CC1 (configuration not stated)	i	i	i	i	i
CCOc1ccc2nc(SCC(=O)NCc3ccc(S(N)(=O)=O)cc3)[nH]c2c1	i	i	i	i	i
CC1=CC(=O)C(C(C)C)=C/C1=N/OS(=O)(=O)c1ccccc1	i	i	i	i	21*
Cc1ccsc1/C=C/C1=Cc2c(sc(NC(=O)CSc3n[nH]c(N)n3)c2C#N)C(C)(C)C1	i	i	i	i	90*
COc1ccc(/C(C)=N/NC2=NCCN2)cc1Cl	i	i	i	i	i
COc1cc(/C=N/NC(=O)c2ccc(-c3ccccc3)cc2)cc(OC)c1OC	i	i	i	i	i
O=C(NNC(=S)NC(=O)c1ccccc1Cl)c1cccc([N+](=O)[O-])c1	i	i	106*	i	i
COC(=O)c1ccc(N2CCN(C)CC2)c(NC(=O)c2cccs2)c1	i	i	142*	i	i
O=C1CCCc2c1[nH]c1ccc(Cl)cc21	i	i	i	i	i
COc1ccccc1Oc1nc(C)c(C(C)=O)cc1C#N	i	i	i	i	12*
CCNC(=O)/C(C#N)=C/c1c(N2CCN(c3ccc(OC)cc3)CC2)nc2c(C)cccn2c1=O	i	i	i	i	i
CC1(C)NC(=O)N(CCCCOc2ccc3ccccc3c2Cl)C1=O	i	i	i	i	i
COc1cc(NC(C)CCCN)c2ncccc2c1 (configuration not stated)	i	i	181*	i	i
COc1cc(C=O)ccc1OC(=O)c1ccc(C(C)C)cc1	-6*	i	i	i	i
CCOC(=O)c1cnc2ccccc2c1NCc1ccco1	-6*	i	i	i	i
C=CCn1c(SCC(=O)OC)nc2sc3c(c2c1=O)CCN(C)C3	i	-5.7*	i	i	i
COC(=O)c1c(C)oc(C)c1S(=O)(=O)NC(c1ccccc1)c1ccccc1	i	i	i	i	i
Cc1cc(C)cc(NC(=O)C2C3C=CC4(O3)C2C(=O)N(CCN2CCCCC2)C4C(=O)NC2CCCCC2)c1 (configuration not stated)	i	i	i	i	i
CN(N)c1nc(C(F)(F)F)nc2ccccc12	i	i	i	i	i
C=CCOc1ccc(Br)cc1CNC(C)(C)CO	-7*	i	i	i	i
CC(C)(C)c1[nH]nc2c1C(C1C=CCCC1)C(C#N)=C(N)O2 (configuration not stated)	i	i	i	i	i
O=C(Cc1c(F)cccc1Cl)OCN1C(=O)c2ccccc2C1=O	i	i	i	i	i
